Measurements reported in ChEMBL document CHEMBL3120102, “Structure-based design, synthesis and biological evaluation of novel anthra[1,2-d]imidazole-6,11-dione homologues as potential antitumor agents” (2013).

Assays:
Assay type in all cases: functional
[1] = system: MDA-MB-468; assay: Cytotoxicity against human MDA-MB-468 cells assessed as growth inhibition after 48 hrs by SRB assay
Outline: (§1)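 NCI 60-cell-line screen, five-dose stage: each cell line exposed for 48 h to five concentrations spanning five log steps; cellular protein measured by sulforhodamine B colorimetry. A time-zero cell control and plates without drug are used to derive GI50, TGI and LC50 from log-concentration dose-response curves.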

[2] = system: BT-549; assay: Cytotoxicity against human BT549 cells assessed as growth inhibition after 48 hrs by SRB assay
Outline: (§2)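 NCI 60-cell-line five-dose screen at […]. Drug exposure was 48 h, followed by sulforhodamine B protein staining. GI50, TGI and LC50 were calculated against a time-zero control and untreated plates, with dose–response curves plotted from log10 concentration.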

[3] = (§3) Cytotoxicity against human Hs578T cells assessed as growth inhibition after 48 hrs by SRB assay; conditions: Hs-578T; outline: as §2
[4] = system: Hs-578T; assay: as §3; outline: as §2
[5] = system: PC-3; assay: Cytotoxicity against human PC3 cells assessed as growth inhibition after 48 hrs by SRB assay; outline: as §1
[6] = (§4) Cytotoxicity against human UO31 cells assessed as growth inhibition after 48 hrs by SRB assay; conditions: UO-31, 48 h
Outline: (§5)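 NCI 60-cell-line screen, two stages. Five-dose testing at […]. Cellular protein measured by sulforhodamine B colorimetry after 48 h drug exposure. A time-zero control and drug-free plates are used to derive GI50, TGI and LC50 from dose-response curves plotted as log10 concentration per cell line.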

[7] = system: UO-31; assay: as §4; outline: as §5
[8] = system: ACHN; assay: Cytotoxicity against human ACHN cells assessed as growth inhibition after 48 hrs by SRB assay; outline: as §2
[9] = system: A498; assay: Cytotoxicity against human A498 cells assessed as growth inhibition after 48 hrs by SRB assay; outline: as §2
[10] = system: 786-0; assay: Cytotoxicity against human 786-0 cells assessed as growth inhibition after 48 hrs by SRB assay; outline: as §2
[11] = system: OVCAR-3; assay: Cytotoxicity against human OVCAR3 cells assessed as growth inhibition after 48 hrs by SRB assay; outline: as §1
[12] = (§6) Cytotoxicity against human OVCAR4 cells assessed as growth inhibition after 48 hrs by SRB assay; conditions: OVCAR-4, 48 h; outline: as §1
[13] = system: OVCAR-4; assay: as §6; outline: as §1
[14] = system: UACC-62; assay: Cytotoxicity against human UACC62 cells assessed as growth inhibition after 48 hrs by SRB assay; outline: as §5
[15] = system: IGROV-1; assay: Cytotoxicity against human IGROV1 cells assessed as growth inhibition after 48 hrs by SRB assay; outline: as §2
[16] = (§7) Cytotoxicity against human UACC257 cells assessed as growth inhibition after 48 hrs by SRB assay; conditions: UACC-257, 48 h; outline: as §5
[17] = system: UACC-257; assay: as §7; outline: as §5
[18] = system: SK-MEL-5; assay: Cytotoxicity against human SK-MEL-5 cells assessed as growth inhibition after 48 hrs by SRB assay; outline: as §1
[19] = system: LOX IMVI; assay: Cytotoxicity against human LOXIMVI cells assessed as growth inhibition after 48 hrs by SRB assay; outline: as §2
[20] = system: SNB-19; assay: Cytotoxicity against human SNB19 cells assessed as growth inhibition after 48 hrs by SRB assay; outline: as §5
[21] = system: SF-539; assay: Cytotoxicity against human SF539 cells assessed as growth inhibition after 48 hrs by SRB assay; outline: as §1
[22] = system: SF-268; assay: Cytotoxicity against human SF268 cells assessed as growth inhibition after 48 hrs by SRB assay; outline: as §1
[23] = system: HCT-15; assay: Cytotoxicity against human HCT15 cells assessed as growth inhibition after 48 hrs by SRB assay; outline: as §2
[24] = system: HCT-116; assay: Cytotoxicity against human HCT116 cells assessed as growth inhibition after 48 hrs by SRB assay; outline: as §2
[25] = system: COLO 205; assay: Cytotoxicity against human COLO205 cells assessed as growth inhibition after 48 hrs by SRB assay; outline: as §2
[26] = system: NCI-H322M; assay: Cytotoxicity against human NCI-H322M cells assessed as growth inhibition after 48 hrs by SRB assay; outline: as §1
[27] = system: NCI-H23; assay: Cytotoxicity against human NCI-H23 cells assessed as growth inhibition after 48 hrs by SRB assay; outline: as §1
[28] = (§8) Cytotoxicity against human EKVX cells assessed as growth inhibition after 48 hrs by SRB assay; outline: as §2
[29] = system: EKVX; assay: as §8; outline: as §2
[30] = system: SR; assay: Cytotoxicity against human SR cells assessed as growth inhibition after 48 hrs by SRB assay; outline: as §5
[31] = Cytotoxicity against human Hs578T cells assessed as cell growth at 10 uM after 48 hrs by SRB assay; conditions: Hs-578T, read-out: Activity
[32] = read-out: LC50 (the source's name)

CCCSc1nc2ccc3c(c2[nH]1)C(=O)c1ccccc1C3=O
growth inhibition (GI) [1]: Dose-dependent effect | GI50 ([1]; MDA-MB-468, 48 h): 6.38 µM | LC50 ([1]; MDA-MB-468, 48 h): > 100 µM | TGI ([1]; MDA-MB-468, 48 h): > 100 µM | growth inhibition (GI) [2]: Dose-dependent effect | GI50 ([2]; BT-549, 48 h): 33.4 µM | LC50 (concentration killing 50% of cells) ([2]; BT-549, 48 h): > 100 µM | TGI ([2]; BT-549, 48 h): > 100 µM | GI50 [3]: 3.45 µM | TGI [3]: 83 µM | CC50 [3, 32]: > 100 µM | growth inhibition (GI) [4]: Dose-dependent effect | growth inhibition (GI) [5]: Dose-dependent effect | GI50 ([5]; PC-3, 48 h): 11.3 µM | LC50 ([5]; PC-3, 48 h): > 100 µM | TGI ([5]; PC-3, 48 h): > 100 µM | GI50 [6]: 2.53 µM | LC50 [6]: > 100 µM | TGI [6]: 70.2 µM | growth inhibition (GI) [7]: Dose-dependent effect | GI50 [8]: 2.69 µM | TGI [8]: 42.8 µM | growth inhibition (GI) [8]: Dose-dependent effect | CC50 [8, 32]: > 100 µM | growth inhibition (GI) [9]: Dose-dependent effect | GI50 ([9]; A498, 48 h): 13.9 µM | TGI ([9]; A498, 48 h): > 100 µM | CC50 ([9]; A498, 48 h, read-out: LC50 (the source's name)): > 100 µM | growth inhibition (GI) [10]: Dose-dependent effect | GI50 ([10]; 786-0, 48 h): 2.13 µM | LC50 (concentration causing 50% net cell kill) ([10]; 786-0, 48 h): 9.04 µM | TGI ([10]; 786-0, 48 h): 4.39 µM | growth inhibition (GI) [11]: Dose-dependent effect | GI50 ([11]; OVCAR-3, 48 h): 3.97 µM | LC50 (50% lethal concentration) ([11]; OVCAR-3, 48 h): > 100 µM | TGI ([11]; OVCAR-3, 48 h): 37.6 µM | GI50 [12]: 5.05 µM | LC50 (concentration killing 50% of cells) [12]: > 100 µM | TGI [12]: > 100 µM | growth inhibition (GI) [13]: Dose-dependent effect | growth inhibition (GI) [14]: Dose-dependent effect | GI50 ([14]; UACC-62, 48 h): 5.78 µM | LC50 ([14]; UACC-62, 48 h): > 100 µM | TGI ([14]; UACC-62, 48 h): > 100 µM | growth inhibition (GI) [15]: Dose-dependent effect | GI50 ([15]; IGROV-1, 48 h): 4.03 µM | LC50 ([15]; IGROV-1, 48 h): > 100 µM | TGI ([15]; IGROV-1, 48 h): > 100 µM | GI50 [16]: > 100 µM | LC50 [16]: > 100 µM | TGI [16]: > 100 µM | growth inhibition (GI) [17]: Dose-dependent effect | growth inhibition (GI) [18]: Dose-dependent effect | GI50 ([18]; SK-MEL-5, 48 h): > 100 µM | LC50 (concentration killing 50% of cells relative to time zero) ([18]; SK-MEL-5, 48 h): > 100 µM | TGI ([18]; SK-MEL-5, 48 h): > 100 µM | GI50 [19]: 3.69 µM | LC50 [19]: > 100 µM | TGI [19]: > 100 µM | growth inhibition (GI) [19]: Dose-dependent effect | growth inhibition (GI) [20]: Dose-dependent effect | GI50 ([20]; SNB-19, 48 h): 9.35 µM | LC50 ([20]; SNB-19, 48 h): > 100 µM | TGI ([20]; SNB-19, 48 h): > 100 µM | growth inhibition (GI) [21]: Dose-dependent effect | GI50 ([21]; SF-539, 48 h): 3.07 µM | TGI ([21]; SF-539, 48 h): 32 µM | CC50 ([21]; SF-539, 48 h, read-out: LC50 (the source's name)): > 100 µM | growth inhibition (GI) [22]: Dose-dependent effect | GI50 ([22]; SF-268, 48 h): 3.71 µM | LC50 (concentration killing 50% of cells relative to time zero) ([22]; SF-268, 48 h): > 100 µM | TGI ([22]; SF-268, 48 h): > 100 µM | growth inhibition (GI) [23]: Dose-dependent effect | GI50 ([23]; HCT-15, 48 h): > 100 µM | LC50 (concentration killing 50% of cells) ([23]; HCT-15, 48 h): > 100 µM | TGI ([23]; HCT-15, 48 h): > 100 µM | growth inhibition (GI) [24]: Dose-dependent effect | GI50 ([24]; HCT-116, 48 h): 3.06 µM | LC50 ([24]; HCT-116, 48 h): > 100 µM | TGI ([24]; HCT-116, 48 h): > 100 µM | growth inhibition (GI) [25]: Dose-dependent effect | GI50 ([25]; COLO 205, 48 h): > 100 µM | LC50 ([25]; COLO 205, 48 h): > 100 µM | TGI ([25]; COLO 205, 48 h): > 100 µM | GI50 [26]: > 100 µM | LC50 (concentration killing 50% of cells relative to time zero) [26]: > 100 µM | TGI [26]: > 100 µM | growth inhibition (GI) [26]: Dose-dependent effect | growth inhibition (GI) [27]: Dose-dependent effect | GI50 ([27]; NCI-H23, 48 h): 48 µM | LC50 ([27]; NCI-H23, 48 h): > 100 µM | TGI ([27]; NCI-H23, 48 h): > 100 µM | GI50 [28]: 64.9 µM | LC50 [28]: > 100 µM | TGI [28]: > 100 µM | growth inhibition (GI) [29]: Dose-dependent effect | GI50 [30]: 4.63 µM | LC50 (50% lethal concentration) [30]: > 100 µM | TGI [30]: > 100 µM | growth inhibition (GI) [30]: Dose-dependent effect | growth at 10 µM [31]: 33.3%
